# Tests used:
# Tyrosinase [1] = biological target: T1, Tyrosinase (Agaricus bisporus, UniProt O42713); assay: Inhibition of mashroom tyrosinase assessed as oxidation of L-DOPA by spectrophotometry
# T1 sequence (O42713 whole entry): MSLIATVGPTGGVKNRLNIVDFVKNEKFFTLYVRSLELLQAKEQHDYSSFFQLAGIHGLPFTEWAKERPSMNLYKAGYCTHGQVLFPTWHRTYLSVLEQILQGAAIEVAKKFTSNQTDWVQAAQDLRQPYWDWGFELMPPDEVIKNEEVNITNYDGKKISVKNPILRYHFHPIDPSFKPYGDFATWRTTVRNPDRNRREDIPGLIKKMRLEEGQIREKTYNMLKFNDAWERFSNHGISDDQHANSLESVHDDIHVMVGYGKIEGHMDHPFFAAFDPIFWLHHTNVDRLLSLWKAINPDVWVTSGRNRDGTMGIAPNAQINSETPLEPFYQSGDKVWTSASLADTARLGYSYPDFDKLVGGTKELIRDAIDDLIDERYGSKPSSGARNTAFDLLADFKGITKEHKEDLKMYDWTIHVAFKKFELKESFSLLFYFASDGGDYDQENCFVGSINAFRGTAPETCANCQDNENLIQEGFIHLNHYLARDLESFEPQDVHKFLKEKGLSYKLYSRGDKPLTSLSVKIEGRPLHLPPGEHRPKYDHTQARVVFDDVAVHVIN
# Method in brief: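 Mushroom tyrosinase diphenolase activity with L-DOPA as substrate. Compounds dissolved in DMSO and diluted with phosphate buffer pH 6.8, final DMSO 2.0%. Thirty units of enzyme pre-incubated with compound in 50 mM phosphate buffer (pH 6.8) for 10 min at 25 °C. Triplicate per concentration. IC50 interpolated from log concentration–inhibition curves (at least eight points), mean of three experiments.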
# Tyrosinase [2] = biological target: T1, Tyrosinase; assay: Inhibition of mushroom tyrosinase assessed as oxidation of L-DOPA by Lineweaver-Burke plot analysis
# Method in brief: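 Kinetics use the same pre-incubation (10 min, 25 °C, 50 mM phosphate pH 6.8) and measurement time as the IC50 assay, with three inhibitor concentrations per compound including zero and L-DOPA varied. Initial velocity taken from absorbance change over time. Lineweaver–Burk plots were drawn, and KI was obtained from a secondary plot of intercept versus inhibitor concentration.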
# Mus musculus = assay: Toxicity in mouse at 1600 mg/kg/day, po measured for 20 days; assay type: organism-based; design: route oral; settings: in vivo, 480 h
# Method in brief: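 Ten specific-pathogen-free mice, 4 weeks old, acclimated for one week at 20 ± 2 °C and 50 ± 10% relative humidity, weighing 20 ± 2 g. Mice were fasted 4 h, then given a single oral gavage in carboxymethyl cellulose (10 ml/kg; dosing solution 160 mg/ml). Vehicle served as negative control. Clinical signs and mortality were followed 20 days, then organs were examined at autopsy.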
SMILES,IC50 (Tyrosinase [1]) [µM],Ki (Tyrosinase [2]) [µM],Activity (Mus musculus)
COC(=O)CNC(=O)COc1ccc(C=O)cc1,170,117,
CCC(C)C(NC(=O)COc1ccc(C=O)cc1)C(=O)OC (stereo not drawn),460,,
COC(=O)C(Cc1c[nH]c2ccccc12)NC(=O)COc1ccc(C=O)cc1 (stereo not drawn),110,54,
COC(=O)C(Cc1ccc(O)cc1)NC(=O)COc1ccc(C=O)cc1 (stereo not drawn),220,,
COC(=O)C(C)NC(=O)COc1ccc(C=O)cc1 (stereo not drawn),160,125,
COC(=O)C(CCSC)NC(=O)COc1ccc(C=O)cc1 (stereo not drawn),400,,
COC(=O)C1CCCN1C(=O)COc1ccc(C=O)cc1 (stereo not drawn),760,,
COC(=O)C(Cc1ccccc1)NC(=O)COc1ccc(C=O)cc1 (stereo not drawn),480,,
COC(=O)C(CC(C)C)NC(=O)COc1ccc(C=O)cc1 (stereo not drawn),1650,,
O=Cc1ccc(OCCOC(=O)CCC(=O)O)cc1,620,,
O=Cc1ccc(OCC2CO2)cc1 (stereo not drawn),590,,
O=Cc1ccc(OCOC(CO)CO)cc1,270,,
COCC(O)COc1ccc(C=O)cc1 (stereo not drawn),750,,
O=Cc1ccc(OCOCCO)cc1,370,,
O=Cc1ccc(OCCO)cc1,2550,,
O=Cc1ccc(OCCOP(=O)(O)O)cc1,820,,
COCCOCCOc1ccc(C=O)cc1,900,,
COP(=O)(OC)OCCOc1ccc(C=O)cc1,59,36.8,Non-toxic
CCCCOCCOc1ccc(C=O)cc1,3260,,
COCCCCOc1ccc(C=O)cc1,620,,
CCOP(=O)(OCC)OCCOc1ccc(C=O)cc1,550,,
O=Cc1ccc(OCC(O)CO)cc1 (stereo not drawn),1260,,
COCCOc1ccc(C=O)cc1,660,,

# — ChEMBL document CHEMBL1154720, “Synthesis and biological evaluation of novel 4-hydroxybenzaldehyde derivatives as tyrosinase inhibitors” (Eur J Med Chem, 2010)
